According to ChEMBL document CHEMBL3045217, “Factors affecting the synergy of thiabendazole, sodium bicarbonate, and heat to control postharvest green mold of citrus fruit” (J Agric Food Chem, 2008):

Columns and labels:
[1] = system: Inner fruit; experiment: Drug residues in Citrus sinensis cvs. Salustiana (Salustiana oranges) inner fruit at 600 mg/L treated for 1 min at 20 degC postharvest measured after overnight incubation at 17 degC by GC analysis; format: ADME
Procedure, shortened: (§1)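 'Salustiana' oranges were washed with water and air-dried. They were dipped 1 or 3 min in TBZ 600 mg/L at 20 or 50 °C, or 1 min in TBZ 600 mg/L plus 2% SBC at 20 °C, then dried overnight at 17 °C in the dark. Surface residue was taken by water extraction and wax residue by chloroform extraction. Inner residue was measured in fruit after both extractions. Extracts were dried under N2, taken up in acetone and analysed by GC. Values are mg/kg on a whole-fruit basis.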

[2] = system: Penicillium digitatum; experiment: (§2) Fungicidal activity against TBZ-resistant Penicillium digitatum infected Nova mandarins assessed as postharvest green mold incidence at 600 mg/L treated for 1 min at 20 degC at 20 hr after fungal conidial inoculation measured after 5 days of storage at 20 degC in presence of 2% SBC (water Rvb = 61.7%); format: functional
[3] = system: Inner fruit; experiment: Drug residues in Citrus sinensis cvs. Salustiana (Salustiana oranges) inner fruit at 600 mg/L treated for 1 min at 20 degC postharvest measured after overnight incubation at 17 degC in presence of 2% SBC by GC analysis; format: ADME; procedure, shortened: as §1
[4] = system: Penicillium digitatum; experiment: as §2, with “0.5%” for “2%”, “86.7%)” for “61.7%)”; format: functional
[5] = system: Fruit; experiment: Drug residues in Citrus sinensis cvs. Valencia late (Valencia oranges) at 600 mg/L treated for 1 min at 20 degC postharvest measured immediately post-drug treatment in presence of 2% SBC by GC analysis; format: ADME
Procedure, shortened: (§3)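 'Valencia' oranges were dipped 1 min in TBZ at 600 mg/L (20 °C, ±0.5, 1 or 2% wt/vol SBC), 400 mg/L (40 °C, ±SBC) or 200 mg/L (50 °C, alone), then air-dried. They were sampled at 0, 10 and 20 days at 17 °C. Peel of five fruit was frozen, and 5 g of homogenate was extracted with ethyl acetate/hexane (1/1) plus NaCl. The extract was dried under N2, taken up in acetone and analysed by GC. Results are mg/kg on a whole-fruit basis.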

[6] = system: Penicillium digitatum; experiment: Fungicidal activity against TBZ-sensitive Penicillium digitatum infected Nova mandarins assessed as postharvest green mold incidence at 200 mg/L treated for 1 min at 50 degC at 20 hr after fungal conidial inoculation measured after 5 days of storage at 20 degC (water Rvb = 98.3%); format: functional
Procedure, shortened: (§4)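 Fruit were surface-disinfected in 1 g/L hypochlorite for 30 s, rinsed, dried, then wounded twice equatorially (2 mm × 2 mm rod). Inoculation was a 1 min dip in P. digitatum conidia, 1 × 10^5 conidia/mL final. Fruit were held 20 h at 20 °C and 90% RH, dipped 1 min (SBC wt/vol), and air-dried. Storage was 20 °C, 90% RH. Decay incidence (% fruit with lesions) was scored at 5 d for mandarins and 7 d for oranges. Three replicates of 40 fruit were used; arcsin-transformed data were compared by LSD, p ≤ 0.05.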

[7] = system: Penicillium digitatum; experiment: Fungicidal activity against TBZ-resistant Penicillium digitatum infected Nova mandarins assessed as postharvest green mold incidence at 400 mg/L treated for 1 min at 40 degC at 20 hr after fungal conidial inoculation measured after 5 days of storage at 20 degC in presence of 0.5% SBC (water Rvb = 83.3%); format: functional
[8] = system: Fruit; experiment: Drug residues in Citrus sinensis cvs. Valencia late (Valencia oranges) at 400 mg/L treated for 1 min at 40 degC postharvest measured immediately post-drug treatment in presence of 0.5% SBC by GC analysis; format: ADME; procedure, shortened: as §3
[9] = system: Penicillium digitatum; experiment: Fungicidal activity against Penicillium digitatum infected Valenica oranges assessed as fruit weight loss at 600 mg/L treated for 1 min at 20 degC postharvest at 20 hr after fungal conidial inoculation measured after 7 days of storage at 17 degC in presence of 1% SBC (water Rvb = 3.89%); format: functional
[10] = system: Penicillium digitatum; experiment: Fungicidal activity against Penicillium digitatum infected Valenica oranges assessed as fruit weight loss at 400 mg/L treated for 1 min at 40 degC postharvest at 20 hr after fungal conidial inoculation measured after 14 days of storage at 17 degC in presence of 0.5% SBC (water Rvb = 7.90%); format: functional
[11] = system: Fruit; experiment: Drug residues in Citrus sinensis cvs. Valencia late (Valencia oranges) at 400 mg/L treated for 1 min at 40 degC postharvest measured after 20 days of storage at 17 degC in presence of 0.5% SBC by GC analysis; format: ADME; procedure, shortened: as §3
[12] = system: Fruit; experiment: Drug residues in Citrus sinensis cvs. Valencia late (Valencia oranges) at 400 mg/L treated for 1 min at 40 degC postharvest measured after 10 days of storage at 17 degC in presence of 0.5% SBC by GC analysis; format: ADME; procedure, shortened: as §3
[13] = system: Fruit surface; experiment: Drug residues on Citrus sinensis cvs. Salustiana (Salustiana oranges) fruit surface at 600 mg/L treated for 3 min at 20 degC postharvest measured after overnight incubation at 17 degC by GC analysis; format: ADME; settings: 0.05 h; procedure, shortened: as §1
[14] = system: Fruit; experiment: Drug residues in Citrus sinensis cvs. Valencia late (Valencia oranges) at 600 mg/L treated for 1 min at 20 degC postharvest measured after 10 days of storage at 17 degC in presence of 1% SBC by GC analysis; format: ADME; procedure, shortened: as §3
[15] = system: Penicillium digitatum; experiment: as §2, with “TBZ-sensitive” for “TBZ-resistant”, “0.5%” for “2%”, “100%)” for “61.7%)”; format: functional; procedure, shortened: as §4
[16] = system: Penicillium digitatum; experiment: as §2, with “Valencia oranges” for “Nova mandarins”, “7” for “5”, “0.5%” for “2%”, “85.8%)” for “61.7%)”; format: functional
[17] = system: Penicillium digitatum; experiment: Fungicidal activity against Penicillium digitatum infected Valenica oranges assessed as fruit weight loss at 600 mg/L treated for 1 min at 20 degC postharvest at 20 hr after fungal conidial inoculation measured after 21 days of storage at 17 degC in presence of 0.5% SBC (water Rvb = 10.79%); format: functional
[18] = system: Penicillium digitatum; experiment: as §2, with “TBZ-sensitive” for “TBZ-resistant”, “96.7%)” for “61.7%)”; format: functional; procedure, shortened: as §4
[19] = system: Penicillium digitatum; experiment: Fungicidal activity against Penicillium digitatum infected Valenica oranges assessed as fruit weight loss at 400 mg/L treated for 1 min at 40 degC postharvest at 20 hr after fungal conidial inoculation measured after 14 days of storage at 17 degC in presence of 2% SBC (water Rvb = 9.20%); format: functional
[20] = system: Fruit; experiment: Drug residues in Citrus sinensis cvs. Valencia late (Valencia oranges) at 400 mg/L treated for 1 min at 40 degC postharvest measured immediately post-drug treatment in presence of 1% SBC by GC analysis; format: ADME; procedure, shortened: as §3
[21] = system: Fruit; experiment: Drug residues in Citrus sinensis cvs. Valencia late (Valencia oranges) at 400 mg/L treated for 1 min at 40 degC postharvest measured after 20 days of storage at 17 degC by GC analysis; format: ADME; procedure, shortened: as §3
[22] = system: Fruit surface; experiment: Drug residues on Citrus sinensis cvs. Salustiana (Salustiana oranges) fruit surface at 600 mg/L treated for 1 min at 20 degC postharvest measured after overnight incubation at 17 degC in presence of 2% SBC by GC analysis; format: ADME; procedure, shortened: as §1
[23] = system: Fruit; experiment: Drug residues in Citrus sinensis cvs. Valencia late (Valencia oranges) at 200 mg/L treated for 1 min at 50 degC postharvest measured after 10 days of storage at 17 degC by GC analysis; format: ADME; procedure, shortened: as §3

## c1ccc2[nH]c(-c3cscn3)nc2c1 [THIABENDAZOLE]
[1]
  Drug uptake: 0.13 mg/kg
[2]
  Activity: 40%
[3]
  Drug uptake: 0.01 mg/kg
[4]
  Activity: 93.3%
[5]
  Drug uptake: 1.22 mg/kg
[6]
  Activity: 3.3%
[7]
  Activity: 70%
[8]
  Drug uptake: 0.79 mg/kg
[9]
  Activity: 4.33%
[10]
  Activity: 8.39%
[11]
  Drug uptake: 0.79 mg/kg
[12]
  Drug uptake: 0.76 mg/kg
[13]
  Drug uptake: 0.69 mg/kg
[14]
  Drug uptake: 1.45 mg/kg
[15]
  Activity: 0%
[16]
  Activity: 38.3%
[17]
  Activity: 11.84%
[18]
  Activity: 0%
[19]
  Activity: 9.45%
[20]
  Drug uptake: 0.75 mg/kg
[21]
  Drug uptake: 0.87 mg/kg
[22]
  Drug uptake: 0.53 mg/kg
[23]
  Drug uptake: 0.43 mg/kg
